In ChEMBL document CHEMBL4350961, “Discovery of Pyrrolo[3,2- d]pyrimidin-4-one Derivatives as a New Class of Potent and Cell-Active Inhibitors of P300/CBP-Associated Factor Bromodomain” (J Med Chem, 2019):
Active and inactive are the calls of the source. The calls are words filed in the database; no cut-off is given here.

Legend:
[1] = tested on: MEF; assay: Effect on Celsr1 gene expression in MEF cells at 2.5 uM measured after 48 hrs by RNA-sequencing analysis relative to control; type: functional, Mus musculus
Method in brief: (§1)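 Mouse embryonic fibroblasts treated 48 h; negative-control enantiomer at 2.5 µM, DMSO as blank. Total RNA extracted with TRIzol, checked by NanoDrop, then RNA-seq with n = 3 per set. Genes called changed at >1.5-fold with p < 0.05 against blank.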

[2] = tested on: MEF; assay: Effect on Prrg3 gene expression in MEF cells at 2.5 uM measured after 48 hrs by RNA-sequencing analysis relative to control; type: functional, Mus musculus; method in brief: as §1
[3] = biological target: Tyrosine-protein kinase CSK (Homo sapiens) (UniProt P41240); assay: Inhibition of full-length recombinant human CSK at 10 uM using poly(Glu, Tyr) 4:1 as substrate measured after 40 mins in presence of [gamma33P]ATP by scintillation counting method
Method in brief: (§2)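 Kinase panel of 422 kinases screened by Eurofins KinaseProfiler at a single test-compound concentration of 10 µM.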

[4] = tested on: MEF; assay: Effect on Srcin1 gene expression in MEF cells at 2.5 uM measured after 48 hrs by RNA-sequencing analysis relative to control; type: functional, Mus musculus; method in brief: as §1
[5] = Unbound fraction in Sprague-Dawley rat plasma at 1 uM measured after 16 hrs by equilibrium dialysis-based LC-MS/MS analysis; type: ADME, cell-free
[6] = tested on: MEF; assay: Effect on Aatk gene expression in MEF cells at 2.5 uM measured after 48 hrs by RNA-sequencing analysis relative to control; type: functional, Mus musculus; method in brief: as §1
[7] = tested on: MEF; assay: Effect on Plekhg4 gene expression in MEF cells at 2.5 uM measured after 48 hrs by RNA-sequencing analysis relative to control; type: functional, Mus musculus; method in brief: as §1
[8] = biological target: Serine/threonine-protein kinase PAK 5 (Homo sapiens) (UniProt Q9P286); assay: Inhibition of recombinant human PAK5 (425 to end residues) at 10 uM using RRRLSFAEPG as substrate measured after 40 mins in presence of [gamma33P]ATP by scintillation counting method
[9] = tested on: MEF; assay: Effect on P2rx6 gene expression in MEF cells at 2.5 uM measured after 48 hrs by RNA-sequencing analysis relative to control; type: functional, Mus musculus; method in brief: as §1
[10] = tested on: MEF; assay: Effect on Gabra3 gene expression in MEF cells at 2.5 uM measured after 48 hrs by RNA-sequencing analysis relative to control; type: functional, Mus musculus; method in brief: as §1
[11] = organism: Homo sapiens; assay: Inhibition of recombinant full-length human AURKA I31F mutant at 10 uM using LRRASLG as substrate measured after 40 mins in presence of [gamma33P]ATP by scintillation counting method
[12] = biological target: Serine/threonine-protein kinase Nek1 (Homo sapiens) (UniProt Q96PY6); assay: Inhibition of recombinant human NEK1 (1 to 505 residues) at 10 uM using RLGRDKYKTLRQIRQ as substrate measured after 40 mins in presence of [gamma33P]ATP by scintillation counting method
[13] = tested on: Mitogen-activated protein kinase 14 (Homo sapiens), Q16539 [T106M]; assay: Inhibition of recombinant full-length human SAPK2a T106M mutant at 10 uM using myelin basic protein as substrate measured after 40 mins in presence of [gamma33P]ATP by scintillation counting method
[14] = tested on: MEF; assay: Effect on Gabra4 gene expression in MEF cells at 2.5 uM measured after 48 hrs by RNA-sequencing analysis relative to control; type: functional, Mus musculus; method in brief: as §1
[15] = tested on: MEF; assay: Effect on Zfyve28 gene expression in MEF cells at 2.5 uM measured after 48 hrs by RNA-sequencing analysis relative to control; type: functional, Mus musculus
Method in brief: (§3)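 MEF cells treated for 48 h with test compound, with (S,S) enantiomer at 2.5 µM as negative control and DMSO as blank; total RNA (TRIzol, n = 3 per set) analysed by RNA-seq; genes counted as changed at >1.5-fold, p < 0.05, relative to blank control.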

[16] = biological target: Serine/threonine-protein kinase 35 (Homo sapiens) (UniProt Q8TDR2); assay: Inhibition of recombinant full length human CLIK1 at 10 uM using RSRSRSRSRSRSRSR as substrate measured after 40 mins in presence of [gamma33P]ATP by scintillation counting method
[17] = biological target: Mitogen-activated protein kinase 1 (Mus musculus) (UniProt P63085); assay: Inhibition of mouse MAPK2 at 10 uM
[18] = tested on: MEF; assay: Effect on Guca1a gene expression in MEF cells at 2.5 uM measured after 48 hrs by RNA-sequencing analysis relative to control; type: functional, Mus musculus; method in brief: as §1
[19] = tested on: MEF; assay: Effect on Mpz gene expression in MEF cells at 2.5 uM measured after 48 hrs by RNA-sequencing analysis relative to control; type: functional, Mus musculus; method in brief: as §1
[20] = tested on: MEF; assay: Effect on Slco1a5 gene expression in MEF cells at 2.5 uM measured after 48 hrs by RNA-sequencing analysis relative to control; type: functional, Mus musculus; method in brief: as §1
[21] = tested on: Fibroblast growth factor receptor 2 (Homo sapiens), P21802 [N549H]; assay: Inhibition of recombinant human FGFR2 N549H mutant (456 to 770 residues) at 10 uM using GGEEEEYFELVKKKK as substrate measured after 40 mins in presence of [gamma33P]ATP by scintillation counting method
[22] = biological target: Protein kinase C delta type (Homo sapiens) (UniProt Q05655); assay: Inhibition of recombinant human PKCdelta (2 to end residues) at 10 uM using ERMRPRKRQGSVRRRV as substrate measured after 40 mins in presence of [gamma33P]ATP by scintillation counting method
[23] = biological target: MAP/microtubule affinity-regulating kinase 4 (Homo sapiens) (UniProt Q96L34); assay: Inhibition of recombinant full-length human MARK4 at 10 uM using KKKVSRSGLYRSPSMPENLNRPR as substrate measured after 40 mins in presence of [gamma33P]ATP by scintillation counting method
[24] = biological target: Cyclin-dependent kinase-like 3 (Homo sapiens) (UniProt Q8IVW4); assay: Inhibition of recombinant human full-length CDKL3 (1 to 303 residues) at 10 uM using RRRFRPASPLRGP as substrate measured after 120 mins in presence of [gamma33P]ATP by scintillation counting method
[25] = tested on: MEF; assay: Effect on Hpgd gene expression in MEF cells at 2.5 uM measured after 48 hrs by RNA-sequencing analysis relative to control; type: functional, Mus musculus; method in brief: as §1
[26] = tested on: MEF; assay: Effect on Acod1 gene expression in MEF cells at 2.5 uM measured after 48 hrs by RNA-sequencing analysis relative to control; type: functional, Mus musculus; method in brief: as §1
[27] = tested on: MEF; assay: Effect on Lonrf3 gene expression in MEF cells at 2.5 uM measured after 48 hrs by RNA-sequencing analysis relative to control; type: functional, Mus musculus; method in brief: as §1
[28] = tested on: MEF; assay: Effect on plekhb1 gene expression in MEF cells at 2.5 uM measured after 48 hrs by RNA-sequencing analysis relative to control; type: functional, Mus musculus; method in brief: as §3
[29] = tested on: Tyrosine-protein kinase Blk (Homo sapiens), P51451 [UNDEFINED MUTATION]; assay: Inhibition of full-length recombinant human BLK M287V mutant at 10 uM using poly(Glu, Tyr) 4:1 as substrate measured after 40 mins in presence of [gamma33P]ATP by scintillation counting method; method in brief: as §2
[30] = tested on: MEF; assay: Effect on Gm36718 gene expression in MEF cells at 2.5 uM measured after 48 hrs by RNA-sequencing analysis relative to control; type: functional, Mus musculus; method in brief: as §1

Sequence of Cyclin-dependent kinase-like 3 (Homo sapiens) (Q8IVW4 whole entry, looked up, the tested form may be a part): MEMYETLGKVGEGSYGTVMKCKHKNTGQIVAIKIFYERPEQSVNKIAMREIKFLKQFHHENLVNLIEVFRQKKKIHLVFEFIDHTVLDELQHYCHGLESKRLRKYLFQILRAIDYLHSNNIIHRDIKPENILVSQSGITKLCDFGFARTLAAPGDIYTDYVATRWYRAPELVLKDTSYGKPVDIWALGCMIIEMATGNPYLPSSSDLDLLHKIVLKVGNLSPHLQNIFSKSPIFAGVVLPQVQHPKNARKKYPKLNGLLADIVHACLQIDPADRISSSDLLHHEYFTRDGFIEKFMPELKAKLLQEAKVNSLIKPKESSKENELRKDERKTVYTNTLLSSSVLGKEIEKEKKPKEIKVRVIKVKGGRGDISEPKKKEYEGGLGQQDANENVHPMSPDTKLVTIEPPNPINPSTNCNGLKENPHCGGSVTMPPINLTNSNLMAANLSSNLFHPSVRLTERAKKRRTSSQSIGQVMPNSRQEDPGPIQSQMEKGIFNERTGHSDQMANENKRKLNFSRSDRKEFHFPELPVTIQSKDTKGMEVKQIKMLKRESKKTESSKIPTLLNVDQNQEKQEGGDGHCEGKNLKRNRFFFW
Sequence of Serine/threonine-protein kinase PAK 5 (Homo sapiens) (Q9P286 whole entry, looked up): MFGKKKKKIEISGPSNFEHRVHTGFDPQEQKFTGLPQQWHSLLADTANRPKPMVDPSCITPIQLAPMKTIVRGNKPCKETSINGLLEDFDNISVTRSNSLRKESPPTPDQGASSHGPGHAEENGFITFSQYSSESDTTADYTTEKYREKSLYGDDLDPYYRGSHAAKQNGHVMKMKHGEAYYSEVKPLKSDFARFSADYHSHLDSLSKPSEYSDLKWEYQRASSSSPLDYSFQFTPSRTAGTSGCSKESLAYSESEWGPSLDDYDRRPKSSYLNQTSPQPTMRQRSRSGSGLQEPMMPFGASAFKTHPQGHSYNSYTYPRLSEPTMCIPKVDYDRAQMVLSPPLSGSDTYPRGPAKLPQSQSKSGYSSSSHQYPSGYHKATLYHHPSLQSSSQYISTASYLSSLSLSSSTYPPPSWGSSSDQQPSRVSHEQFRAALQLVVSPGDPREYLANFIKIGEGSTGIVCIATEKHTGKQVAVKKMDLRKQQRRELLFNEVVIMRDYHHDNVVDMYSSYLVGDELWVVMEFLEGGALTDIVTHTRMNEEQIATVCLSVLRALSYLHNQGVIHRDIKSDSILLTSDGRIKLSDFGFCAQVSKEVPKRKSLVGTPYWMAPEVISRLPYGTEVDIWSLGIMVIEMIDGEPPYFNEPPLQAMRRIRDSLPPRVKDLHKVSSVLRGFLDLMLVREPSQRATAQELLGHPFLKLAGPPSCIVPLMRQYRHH
Sequence of Serine/threonine-protein kinase 35 (Homo sapiens) (Q8TDR2 whole entry): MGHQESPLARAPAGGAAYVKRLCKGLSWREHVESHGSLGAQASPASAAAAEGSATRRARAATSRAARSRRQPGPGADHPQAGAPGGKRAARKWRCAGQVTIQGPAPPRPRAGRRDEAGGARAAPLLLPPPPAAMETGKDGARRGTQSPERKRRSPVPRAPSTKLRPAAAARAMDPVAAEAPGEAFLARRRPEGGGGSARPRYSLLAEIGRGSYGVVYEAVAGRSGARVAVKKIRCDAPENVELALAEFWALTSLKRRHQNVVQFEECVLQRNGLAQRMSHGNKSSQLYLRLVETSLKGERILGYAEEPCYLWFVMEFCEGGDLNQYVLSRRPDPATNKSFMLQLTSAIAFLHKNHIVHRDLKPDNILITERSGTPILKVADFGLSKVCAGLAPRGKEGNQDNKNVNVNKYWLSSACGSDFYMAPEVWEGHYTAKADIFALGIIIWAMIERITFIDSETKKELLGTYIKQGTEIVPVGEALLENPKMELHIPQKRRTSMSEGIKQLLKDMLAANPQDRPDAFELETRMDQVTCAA
Sequence of Mitogen-activated protein kinase 14 (Homo sapiens), Q16539 [T106M] (Q16539 whole entry T106M): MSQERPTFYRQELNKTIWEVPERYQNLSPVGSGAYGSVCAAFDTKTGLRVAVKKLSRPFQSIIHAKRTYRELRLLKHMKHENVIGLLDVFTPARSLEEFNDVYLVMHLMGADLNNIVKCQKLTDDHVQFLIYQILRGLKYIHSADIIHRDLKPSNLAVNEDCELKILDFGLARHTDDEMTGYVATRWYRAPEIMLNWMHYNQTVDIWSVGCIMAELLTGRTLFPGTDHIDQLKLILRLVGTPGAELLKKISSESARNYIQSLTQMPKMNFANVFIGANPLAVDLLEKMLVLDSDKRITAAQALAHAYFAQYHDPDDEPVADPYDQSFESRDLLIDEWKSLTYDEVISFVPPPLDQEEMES
Sequence of Tyrosine-protein kinase Blk (Homo sapiens), P51451 [UNDEFINED MUTATION] (P51451 whole entry, looked up, stated change not applied): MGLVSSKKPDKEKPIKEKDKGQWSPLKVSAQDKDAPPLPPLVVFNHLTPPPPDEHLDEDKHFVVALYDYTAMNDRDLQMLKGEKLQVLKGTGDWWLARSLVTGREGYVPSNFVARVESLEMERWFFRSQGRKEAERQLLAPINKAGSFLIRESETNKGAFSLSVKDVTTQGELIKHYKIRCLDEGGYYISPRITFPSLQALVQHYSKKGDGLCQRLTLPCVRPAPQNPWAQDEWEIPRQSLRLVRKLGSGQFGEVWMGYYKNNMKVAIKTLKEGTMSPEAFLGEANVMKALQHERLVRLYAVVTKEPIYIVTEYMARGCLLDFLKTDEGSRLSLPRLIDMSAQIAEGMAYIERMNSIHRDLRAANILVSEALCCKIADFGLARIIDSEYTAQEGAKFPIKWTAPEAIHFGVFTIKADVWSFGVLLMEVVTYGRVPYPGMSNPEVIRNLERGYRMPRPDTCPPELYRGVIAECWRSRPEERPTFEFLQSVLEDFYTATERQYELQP
Sequence of Mitogen-activated protein kinase 1 (Mus musculus) (P63085 whole entry): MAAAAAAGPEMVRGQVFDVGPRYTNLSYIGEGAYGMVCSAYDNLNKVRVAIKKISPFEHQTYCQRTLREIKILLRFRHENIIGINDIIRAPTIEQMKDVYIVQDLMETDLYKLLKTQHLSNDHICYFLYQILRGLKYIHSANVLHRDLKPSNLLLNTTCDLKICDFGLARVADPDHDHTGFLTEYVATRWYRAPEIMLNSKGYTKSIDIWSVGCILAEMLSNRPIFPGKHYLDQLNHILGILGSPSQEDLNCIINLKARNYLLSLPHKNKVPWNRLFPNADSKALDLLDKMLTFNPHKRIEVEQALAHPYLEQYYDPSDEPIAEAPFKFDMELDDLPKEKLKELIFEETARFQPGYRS
Sequence of Serine/threonine-protein kinase Nek1 (Homo sapiens) (Q96PY6 whole entry, the tested form may be a part): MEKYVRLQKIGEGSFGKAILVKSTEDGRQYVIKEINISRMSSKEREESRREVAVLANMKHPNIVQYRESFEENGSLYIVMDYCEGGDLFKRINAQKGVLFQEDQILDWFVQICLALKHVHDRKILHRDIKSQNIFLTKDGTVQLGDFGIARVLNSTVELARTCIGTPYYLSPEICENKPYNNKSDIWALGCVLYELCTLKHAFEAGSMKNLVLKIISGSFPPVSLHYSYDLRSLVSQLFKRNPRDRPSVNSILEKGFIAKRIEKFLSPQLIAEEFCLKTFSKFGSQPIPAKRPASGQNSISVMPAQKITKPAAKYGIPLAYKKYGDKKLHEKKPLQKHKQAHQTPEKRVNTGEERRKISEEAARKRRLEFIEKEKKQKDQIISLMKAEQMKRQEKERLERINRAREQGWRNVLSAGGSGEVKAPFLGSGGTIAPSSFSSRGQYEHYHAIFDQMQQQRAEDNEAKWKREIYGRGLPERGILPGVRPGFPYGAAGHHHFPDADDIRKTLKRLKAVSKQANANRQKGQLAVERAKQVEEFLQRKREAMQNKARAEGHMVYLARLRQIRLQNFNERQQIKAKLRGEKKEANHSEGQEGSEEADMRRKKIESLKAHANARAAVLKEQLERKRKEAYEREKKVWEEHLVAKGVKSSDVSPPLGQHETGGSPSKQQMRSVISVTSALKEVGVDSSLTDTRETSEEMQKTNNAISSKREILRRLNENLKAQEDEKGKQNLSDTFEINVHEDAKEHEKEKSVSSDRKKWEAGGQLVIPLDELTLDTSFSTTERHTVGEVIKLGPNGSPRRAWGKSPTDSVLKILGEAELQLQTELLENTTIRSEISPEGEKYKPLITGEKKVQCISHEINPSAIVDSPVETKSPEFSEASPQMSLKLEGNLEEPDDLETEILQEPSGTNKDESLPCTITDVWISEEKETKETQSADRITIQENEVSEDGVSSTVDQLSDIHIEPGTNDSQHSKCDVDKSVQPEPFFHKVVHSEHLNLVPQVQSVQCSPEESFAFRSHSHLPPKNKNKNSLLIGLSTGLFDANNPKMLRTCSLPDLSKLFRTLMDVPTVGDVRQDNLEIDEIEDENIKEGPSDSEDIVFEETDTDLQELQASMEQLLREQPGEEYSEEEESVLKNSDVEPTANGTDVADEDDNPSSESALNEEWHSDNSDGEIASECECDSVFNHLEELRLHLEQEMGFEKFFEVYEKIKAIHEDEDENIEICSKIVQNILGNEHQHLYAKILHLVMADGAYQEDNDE
Sequence of Protein kinase C delta type (Homo sapiens) (Q05655 whole entry, looked up): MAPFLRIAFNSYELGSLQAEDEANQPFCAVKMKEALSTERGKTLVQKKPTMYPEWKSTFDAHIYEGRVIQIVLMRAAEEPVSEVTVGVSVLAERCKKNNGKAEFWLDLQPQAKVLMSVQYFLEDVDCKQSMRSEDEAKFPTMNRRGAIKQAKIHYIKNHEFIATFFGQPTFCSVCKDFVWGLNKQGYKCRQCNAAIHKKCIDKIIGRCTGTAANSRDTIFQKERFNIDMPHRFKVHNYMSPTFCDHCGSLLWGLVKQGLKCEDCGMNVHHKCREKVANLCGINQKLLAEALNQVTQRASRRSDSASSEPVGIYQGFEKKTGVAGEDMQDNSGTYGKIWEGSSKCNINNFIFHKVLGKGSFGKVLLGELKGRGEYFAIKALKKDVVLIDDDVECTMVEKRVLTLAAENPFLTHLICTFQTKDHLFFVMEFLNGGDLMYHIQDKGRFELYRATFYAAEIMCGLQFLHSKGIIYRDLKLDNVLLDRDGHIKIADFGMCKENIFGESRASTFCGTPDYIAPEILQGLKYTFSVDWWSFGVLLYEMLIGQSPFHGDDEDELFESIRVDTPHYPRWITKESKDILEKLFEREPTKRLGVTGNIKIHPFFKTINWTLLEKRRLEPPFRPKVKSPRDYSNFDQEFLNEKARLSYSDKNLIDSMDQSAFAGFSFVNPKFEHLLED

Structure (SMILES): CN1C[C@H](Nc2nc3cc[nH]c3c(=O)n2C)C[C@H](c2ccc3c(c2)OCCO3)C1
- fold change (FC) [1]: >1.5
- fold change (FC) [2]: >1.5
- inhibition [3]: inactive
- fold change (FC) [4]: >1.5
- fraction unbound at 16 h, 1 µM [5]: 0.058
- fold change (FC) [6]: >1.5
- fold change (FC) [7]: >1.5
- inhibition [8]: inactive
- fold change (FC) [9]: >1.5
- fold change (FC) [10]: >1.5
- inhibition [11]: inactive
- inhibition [12]: inactive
- inhibition [13]: inactive
- fold change (FC) [14]: >1.5
- fold change (FC) [15]: >1.5
- inhibition [16]: inactive
- inhibition [17]: inactive
- fold change (FC) [18]: >1.5
- fold change (FC) [19]: >1.5
- fold change (FC) [20]: >1.5
- inhibition [21]: inactive
- inhibition [22]: inactive
- inhibition [23]: inactive
- inhibition [24]: inactive
- fold change (FC) [25]: >1.5
- fold change (FC) [26]: >1.5
- fold change (FC) [27]: >1.5
- fold change (FC) [28]: >1.5
- inhibition [29]: inactive
- fold change (FC) [30]: >1.5

Structure (SMILES): CN1C[C@@H](Nc2nc3cc[nH]c3c(=O)n2C)C[C@@H](c2ccc3c(c2)OCCO3)C1
- fold change (FC) [1]: >1.5
- fold change (FC) [2]: >1.5
- fold change (FC) [4]: >1.5
- fold change (FC) [6]: >1.5
- fold change (FC) [7]: >1.5
- fold change (FC) [9]: >1.5
- fold change (FC) [10]: >1.5
- fold change (FC) [14]: >1.5
- fold change (FC) [15]: >1.5
- fold change (FC) [18]: >1.5
- fold change (FC) [19]: >1.5
- fold change (FC) [20]: >1.5
- fold change (FC) [25]: >1.5
- fold change (FC) [26]: >1.5
- fold change (FC) [27]: >1.5
- fold change (FC) [28]: >1.5
- fold change (FC) [30]: >1.5
